Screening results deposited in PubChem by The Scripps Research Institute Molecular Screening Center.
Fam108B inh = counter-screen for RBBP9 inhibitors: inhibitors of mouse Fam108B; inhibition, % at 9.51 µM; recombinant Fam108B, FP-Rh probe fluorescence polarization; 300,000 compounds, 0.33% hits;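 active = inhibition above the screen mean inhibition plus 3 SD, computed separately per campaign, cut at about 18% in these data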;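 also: inhibitors lower polarization as less probe binds the enzyme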
PRMT1 inh = blocks human protein arginine methyltransferase 1 | inhibition, % at 2.79 µM | 370,000 compounds, 1.3% hits | Q99873 | recombinant PRMT1, activity-based probe fluorescence polarization;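 active = inhibition above about 21% made by adding two undisclosed values, limit read from the data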
GSTO1 inh = blocks human GSTO1 in RBBP9 counter-screen; 300,000 compounds, 1.1% hits; recombinant GSTO1, activity-based probe fluorescence polarization; inhibition, % at 5.96 µM; P78417; AID 1974;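 active = inhibition above the campaign mean inhibition plus 3 SD, cut at about 35% in these data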;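 also: 0% = GSTO1-1 with DMSO and 100% = wells lacking GSTO1-1 enzyme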
Target sequence (P78417 whole entry, looked up): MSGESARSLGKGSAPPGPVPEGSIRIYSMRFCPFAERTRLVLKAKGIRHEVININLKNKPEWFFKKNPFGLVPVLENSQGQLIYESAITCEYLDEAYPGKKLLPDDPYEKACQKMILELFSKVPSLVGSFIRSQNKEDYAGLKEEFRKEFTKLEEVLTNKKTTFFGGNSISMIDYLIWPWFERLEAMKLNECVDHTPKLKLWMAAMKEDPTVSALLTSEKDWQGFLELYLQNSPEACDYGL
PME-1 primary = blocks human protein phosphatase methylesterase 1. Q9Y570. recombinant PME-1, FP-Rh probe fluorescence polarization. inhibition, % at 5.9 µM. 320,000 compounds, 0.53% hits. AID 2130;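 active = inhibition above the campaign mean of all compounds plus 3 SD, cut at about 26% in these data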;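 also: competitive labeling of PME-1 active site by serine hydrolase directed probe; 0% = PME-1 with DMSO and 100% = wells lacking PME-1 enzyme; inhibitors block probe labeling so polarization falls and inhibition rises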
Target sequence (Q9Y570 whole entry, looked up): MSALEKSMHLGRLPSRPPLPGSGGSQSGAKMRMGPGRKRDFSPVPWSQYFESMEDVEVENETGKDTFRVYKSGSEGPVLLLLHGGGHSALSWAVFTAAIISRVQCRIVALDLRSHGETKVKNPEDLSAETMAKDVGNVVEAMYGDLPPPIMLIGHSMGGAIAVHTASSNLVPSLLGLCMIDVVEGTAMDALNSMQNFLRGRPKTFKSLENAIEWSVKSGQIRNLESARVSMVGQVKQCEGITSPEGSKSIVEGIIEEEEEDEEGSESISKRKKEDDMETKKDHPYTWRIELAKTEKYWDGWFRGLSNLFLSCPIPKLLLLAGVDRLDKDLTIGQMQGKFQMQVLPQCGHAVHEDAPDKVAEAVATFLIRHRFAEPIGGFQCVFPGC
PAD4 inh = blocks human protein arginine deiminase 4. AID 485272. recombinant PAD4, RCA probe fluorescence polarization. Q9UM07. inhibition, % at 6.36 µM. 330,000 compounds, 0.41% hits;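 active = percent inhibition above a cutoff equal to the mean of all tested compounds plus 3 SD, cut at about 15% in these data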;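 also: 0% = PAD4 with RCA probe and DMSO and 100% = probe without PAD4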
RBBP9 inh = human RBBP9 hydrolase inhibition; O75884; recombinant RBBP9, FP-Rh probe fluorescence polarization; inhibition, % at 7.94 µM; 220,000 compounds, 0.2% hits; AID 1515;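 active = inhibition above the campaign mean of all tested compounds plus 3 SD, cut at about 14% in these data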;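 also: plate controls were DMSO wells with RBBP9 for no effect and wells lacking RBBP9 protein for full effect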
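Controls: DMSO-treated enzyme wells and wells lacking RBBP9 | Material: RBBP9 protein | Technique: Fluorescence polarization | Replication: Single well per compound, no replicates | Buffer or medium: Tris-NaCl-Pluronic buffer, pH 8.0 | Timing: 30 min compound preincubation, 45 min probe labeling, 25 °C | Read-out basis: Percent inhibition from mP, scaled between DMSO and no-protein wells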
PRMT1 inh conf = confirmation of human PRMT1 inhibitors. 3,300 compounds, 42% hits. inhibition, % at 2.79 µM. shares compounds with PRMT1 inh. recombinant His-PRMT1, activity-based probe fluorescence polarization;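 active = mean inhibition across replicates above the hit cutoff derived for the earlier primary screen, cut at about 22% in these data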
Numbers without * were called inactive; . = not tested or not shown. This is a sample that favours compounds with a hit; in the whole collection about 2.3% have one here.

SMILES	Fam108B inh	PRMT1 inh	GSTO1 inh	PME-1 primary	PAD4 inh	RBBP9 inh	PRMT1 inh conf
CCOC(=O)CSc1nnc(Cc2ccccc2)n1-c1cccc(Cl)c1	0	.	-2	9	1	-7	.
Nc1ccc(C(=O)Nc2ccc(NC(=O)c3ccco3)c(O)c2)cc1	1	0	3	1	-4	0	.
CCC(=O)N1N=C(c2cccs2)CC1c1ccc(C)cc1 (stereo not drawn)	3	-2	0	9	0	.	.
COc1ccc(-c2cc(C(F)(F)F)nc(SCc3cccc(C(=O)O)c3)n2)cc1	5	0	-2	-4	-1	-2	.
CCOC(=O)c1c(NC(=O)CC2Sc3ccc(C(F)(F)F)cc3NC2=O)sc(C)c1C (stereo not drawn)	3	-3	10	2	-1	3	.
O=C(COC(=O)C1=COCCO1)NCCCc1ccccc1	-1	2	-2	-2	5	-3	.
Cc1cccc(NC(=O)CN2C(=O)N/C(=C\c3ccc(-c4cccc(C(=O)O)c4)o3)C2=O)c1	0	27*	-11	5	1	0	11
O=C(O)c1ccc(/C=C2\SC(=S)N(NC(=O)c3ccccc3[N+](=O)[O-])C2=O)cc1	.	29*	.	.	.	.	1
Cc1[nH]c2ccccc2c1C1=CC(=O)C=CC1=O	.	96*	.	.	.	.	93*
COC(=O)[C@H](Cc1ccccc1)NC(=O)N1Cc2ccccc2C[C@H]1C(=O)OC	-2	2	2	-1	-5	.	.
Cc1cc(/C=N/NC(N)=S)c(C)n1-c1ccc(Br)cc1	-1	3	1	2	-7	-5	.
C=CC1=C(C(=O)O)N2C(=O)C(NC(=O)Cc3ccccc3)C2SC1 (stereo not drawn)	2	17	5	-3	-7	7	.
O=C(CSc1cccc[n+]1[O-])Nc1cc([N+](=O)[O-])ccc1Cl	-6	1	2	5	-4	-1	.
O=c1c2ccccc2sn1-c1ccccc1F	.	89*	.	.	.	.	96*
COc1cccc(/C=N/N2C(=O)CSC2=S)c1O	11	38*	13	5	4	1	53*
C/C(C/C(C)=C1/SC(=S)NC1=O)=C1\SC(=S)NC1=O	.	40*	.	.	.	3	24*
Cc1ccc2nc(-c3ccco3)c(Nc3ccccc3)n2c1	2	2	3	-4	-3	11	.
O=C1CC(N(O)C2CC(=O)N(Cc3ccccc3)C2=O)C(=O)N1Cc1ccccc1 (stereo not drawn)	-1	9	-6	3	-1	-13	.
COc1ccc(NC(=O)CSc2nnc(-c3ccoc3C)n2CC2CCCO2)cc1 (stereo not drawn)	0	1	1	1	2	-1	.
Cn1sc2ccccc2c1=O	.	71*	.	.	.	.	77*
NC(=O)c1ccc(SCC(=O)OCC(=O)NCc2cccs2)c([N+](=O)[O-])c1	.	45*	.	2	3	.	-4
S=c1[nH]nc(-c2cc(-c3ccccc3)n[nH]2)n1/N=C/c1ccc(Br)s1	9	28*	17	24	2	-1	13
C=CCN1C(=O)N/C(=C/c2ccc(C)o2)C1=O	-4	63*	-1	5	9	2	29*
CC(=NNC(=S)N1CC2CCC(CC2)C1)c1ccncn1	.	27*	.	.	.	.	2
N#Cc1c(N)[nH]c(=S)c(C#N)c1-c1ccccc1	-1	38*	0	4	3	-6	14
SMILES	Fam108B inh	PRMT1 inh	GSTO1 inh	PME-1 primary	PAD4 inh	RBBP9 inh	PRMT1 inh conf
CC1(C(=O)CSc2nc3ccccc3s2)CCC(=O)O1 (stereo not drawn)	0	29*	3	3	3	-1	22*
Cc1cccc(N=Nc2ccc(O)c3ncccc23)c1	9	1	2	7	-5	-7	.
CCOC(=O)C1CCCN(C2CC(=O)N(c3ccccc3)C2=O)C1 (stereo not drawn)	1	57*	7	0	-1	-8	0
COc1ccc(C(=O)N2CCCC(c3cc(C(=O)NCc4ccccc4)no3)C2)cc1 (stereo not drawn)	.	-3	.	.	.	.	.
Cc1cc(S(=O)(=O)Nc2ccc(N3CCOCC3)cc2)ccc1Br	-2	29*	9	9	2	.	4
O=c1cc(Br)c(O)c(Br)cc1Br	.	35*	.	.	.	.	39*
CC1CCc2nc3ccc(S(=O)(=O)N4CCC(C(=O)N5CCCCCC5)CC4)cc3c(C(=O)O)c2C1 (stereo not drawn)	0	1	-1	-1	-1	-1	.
Cc1ccc(CS(=O)(=O)c2ncc(Cl)c(C(=O)Nc3ccc(OC(F)F)cc3)n2)cc1	-13	29*	-23	-11	-6	.	21*
CN1CCC(CNC(=O)Nc2csc3ccccc23)CC1	-2	42*	11	-4	4	-3	-1
O=C(CCCN1C(=O)/C(=C/c2ccco2)SC1=S)Nc1ccccc1C(=O)O	0	55*	15	-13	-12	-6	29*
Clc1ccc(-c2nc3ccccn3c2CN2CCCCC2)cc1	1	-3	-1	4	-3	-9	.
COc1ccccc1/C=C/C=C1\Oc2c(ccc(O)c2CN(C)C)C1=O	0	27*	7	-4	1	-9	16
Cc1ccccc1/[N+]([O-])=C/c1cccs1	4	6	2	4	7	0	.
O=C(NC1CCCCC1)C(C1CC1)n1c(=O)c(-c2ccco2)nc2ccccc21 (stereo not drawn)	.	9	.	.	.	.	.
COCCNC(=O)c1cc(-c2ccccc2)sc1N	.	32*	.	.	.	.	-2
CC1CCC(NC(=O)COC(=O)CNC(=O)c2ccc3ccccc3c2)CC1 (stereo not drawn)	.	2	.	1	-1	.	.
CCN1/C(=C/C(C)=C/c2sc3ccccc3[n+]2CC)Sc2ccccc21	-272	98*	-362	-338	-144	-161	-8
CC1CCCN(C(=O)c2nn(C)c3c2CSc2ccccc2-3)C1 (stereo not drawn)	-2	31*	-1	8	4	.	37*
COCCCn1c(=S)[nH]c2ccc(N3CCOCC3)cc2c1=O	-2	-1	4	0	-9	.	.
O=C(CCN1C(=O)/C(=C/c2ccco2)SC1=S)Nc1ccc(O)cc1C(=O)O	.	68*	.	.	.	.	38*
Cn1nnnc1Sc1ncnc2scc(-c3ccccc3C(F)(F)F)c12	.	39*	.	0	2	.	14
O=C(O)c1cccc(NN=C2c3ccccc3-c3ccccc32)c1	.	12	.	.	.	3	.
COC(=O)c1ccccc1SC(CC(=O)c1ccccc1)c1ccc(F)cc1 (stereo not drawn)	-4	43*	3	-7	-4	-6	48*
Cc1cccc2sc(NC(=O)CCn3cccc3)nc12	-3	5	6	-6	-7	-1	.
